First the molecules themselves.
T1: LSD2 (Homo sapiens, UniProt Q8NB78)
T1 sequence (Q8NB78 1-822): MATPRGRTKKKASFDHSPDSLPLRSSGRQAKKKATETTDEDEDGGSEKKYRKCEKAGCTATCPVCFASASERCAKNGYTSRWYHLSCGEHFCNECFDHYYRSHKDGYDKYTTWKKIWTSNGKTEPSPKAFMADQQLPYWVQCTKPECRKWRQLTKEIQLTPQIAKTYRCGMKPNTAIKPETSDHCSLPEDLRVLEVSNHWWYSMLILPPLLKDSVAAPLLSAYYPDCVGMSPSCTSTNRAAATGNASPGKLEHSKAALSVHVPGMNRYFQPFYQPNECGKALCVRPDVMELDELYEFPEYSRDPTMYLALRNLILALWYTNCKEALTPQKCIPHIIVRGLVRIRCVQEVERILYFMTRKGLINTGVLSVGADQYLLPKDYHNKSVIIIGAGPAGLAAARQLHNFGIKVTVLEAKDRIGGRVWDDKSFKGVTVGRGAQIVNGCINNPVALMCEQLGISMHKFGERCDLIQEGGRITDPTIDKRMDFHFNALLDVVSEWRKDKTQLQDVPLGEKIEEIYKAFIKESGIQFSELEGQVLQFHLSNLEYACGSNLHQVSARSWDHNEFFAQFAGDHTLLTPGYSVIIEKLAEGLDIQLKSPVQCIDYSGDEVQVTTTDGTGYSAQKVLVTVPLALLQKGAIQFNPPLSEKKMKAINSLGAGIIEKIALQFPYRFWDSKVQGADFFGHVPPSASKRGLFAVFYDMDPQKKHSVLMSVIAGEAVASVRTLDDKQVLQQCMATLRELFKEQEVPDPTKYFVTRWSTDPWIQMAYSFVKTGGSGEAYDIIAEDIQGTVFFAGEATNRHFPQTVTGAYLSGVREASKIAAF

T2: recombinant hexa-His-tagged LSD2 (human, UniProt Q8NB78 1-822)
T2 sequence (looked up): T1 sequence (Q8NB78 1-822)

B1: NP.d8: residues 188–252 (protein)
chain: TVKGMMAGPMAAFKWQPTASEPVKDADPHFHHFLLSQTEKPAVCYQAITKKLKICEEETGSTSIQ
modifications: left off: GST, end not stated, kept
B2: NP.d1: PWWP domain, residues 1–150; GST-tagged (protein)
chain: MAAVSLRLGDLVWGKLGRYPPWPGKIVNPPKDLKKPRGKKCFFVKFFGTEDHAWIKVEQLKPYHAHKEEMIKINKGKRFQQAVDAVEEFLRRAKGKDQTSSHNSSDDKNRRNSSEERSRPNSGDEKRKLSLSEGKVKKNMGEGKKRVSSG
modifications: left off: GST, end not stated, kept
B3: NP.d4: truncation protein containing the linker region, residues 152–553; GST-tagged (protein)
chain: SERGSKSPLKRAQEQSPRKRGRPPKDEKDLTIPESSTVKGMMAGPMAAFKWQPTASEPVKDADPHFHHFLLSQTEKPAVCYQAITKKLKICEEETGSTSIQAADSTAVNGSITPTDKKIGFLGLGLMGSGIVSNLLKMGHTVTVWNRTAEKCDLFIQEGARLGRTPAEVVSTCDITFACVSDPKAAKDLVLGPSGVLQGIRPGKCYVDMSTVDADTVTELAQVIVSRGGRFLEAPVSGNQQLSNDGMLVILAAGDRGLYEDCSSCFQAMGKTSFFLGEVGNAAKMMLIVNMVQGSFMATIAEGLTLAQVTGQSQQTLLDILNQGQLASIFLDQKCQNILQGNFKPDFYLKYIQKDLRLAIALGDAVNHPTPMAAAANEVYKRAKALDQSDNDMSAVYRAYIH
modifications: left off: GST, end not stated, kept
B4: NP.d5: dehydrogenase domain, residues 262–553; GST-tagged (protein)
chain: SITPTDKKIGFLGLGLMGSGIVSNLLKMGHTVTVWNRTAEKCDLFIQEGARLGRTPAEVVSTCDITFACVSDPKAAKDLVLGPSGVLQGIRPGKCYVDMSTVDADTVTELAQVIVSRGGRFLEAPVSGNQQLSNDGMLVILAAGDRGLYEDCSSCFQAMGKTSFFLGEVGNAAKMMLIVNMVQGSFMATIAEGLTLAQVTGQSQQTLLDILNQGQLASIFLDQKCQNILQGNFKPDFYLKYIQKDLRLAIALGDAVNHPTPMAAAANEVYKRAKALDQSDNDMSAVYRAYIH
modifications: left off: GST, end not stated, kept
B5: NP.d9: deletion of amino acids 214–222 from NP.d3 (protein)
chain: SERGSKSPLKRAQEQSPRKRGRPPKDEKDLTIPESSTVKGMMAGPMAAFKWQPTASEPVKDASQTEKPAVCYQAITKKLKICEEETGSTSIQ
modifications: left off: GST, end not stated, kept
B6: NP.d2: truncation protein containing the linker region, residues 1–252; GST-tagged (protein)
chain: MAAVSLRLGDLVWGKLGRYPPWPGKIVNPPKDLKKPRGKKCFFVKFFGTEDHAWIKVEQLKPYHAHKEEMIKINKGKRFQQAVDAVEEFLRRAKGKDQTSSHNSSDDKNRRNSSEERSRPNSGDEKRKLSLSEGKVKKNMGEGKKRVSSGSSERGSKSPLKRAQEQSPRKRGRPPKDEKDLTIPESSTVKGMMAGPMAAFKWQPTASEPVKDADPHFHHFLLSQTEKPAVCYQAITKKLKICEEETGSTSIQ
modifications: left off: GST, end not stated, kept
B7: NP.d6: deletion of the linker region (residues 152–252); GST-tagged (protein)
chain: MAAVSLRLGDLVWGKLGRYPPWPGKIVNPPKDLKKPRGKKCFFVKFFGTEDHAWIKVEQLKPYHAHKEEMIKINKGKRFQQAVDAVEEFLRRAKGKDQTSSHNSSDDKNRRNSSEERSRPNSGDEKRKLSLSEGKVKKNMGEGKKRVSSGSAADSTAVNGSITPTDKKIGFLGLGLMGSGIVSNLLKMGHTVTVWNRTAEKCDLFIQEGARLGRTPAEVVSTCDITFACVSDPKAAKDLVLGPSGVLQGIRPGKCYVDMSTVDADTVTELAQVIVSRGGRFLEAPVSGNQQLSNDGMLVILAAGDRGLYEDCSSCFQAMGKTSFFLGEVGNAAKMMLIVNMVQGSFMATIAEGLTLAQVTGQSQQTLLDILNQGQLASIFLDQKCQNILQGNFKPDFYLKYIQKDLRLAIALGDAVNHPTPMAAAANEVYKRAKALDQSDNDMSAVYRAYIH
modifications: left off: GST, end not stated, kept
B8: GST-NP.d8 (NPAC residues 188–252) (domain or fragment, UniProt Q49A26 188-252, looked up)
chain: B1 chain
B9: GST-NP.d4 (NPAC residues 152–553) (domain or fragment, UniProt Q49A26 152-553, looked up)
chain: B3 chain
B10: GST-NP.d3 (NPAC residues 152–252, linker region) (domain or fragment, UniProt Q49A26 152-252, looked up)
chain: SERGSKSPLKRAQEQSPRKRGRPPKDEKDLTIPESSTVKGMMAGPMAAFKWQPTASEPVKDADPHFHHFLLSQTEKPAVCYQAITKKLKICEEETGSTSIQ
B11: GST-NP.d2 (NPAC residues 1–252) (domain or fragment, UniProt Q49A26 1-252, looked up)
chain: B6 chain
B12: GST-tagged wild-type NPAC (natural protein, UniProt Q49A26 1-553, looked up)
chain: MAAVSLRLGDLVWGKLGRYPPWPGKIVNPPKDLKKPRGKKCFFVKFFGTEDHAWIKVEQLKPYHAHKEEMIKINKGKRFQQAVDAVEEFLRRAKGKDQTSSHNSSDDKNRRNSSEERSRPNSGDEKRKLSLSEGKVKKNMGEGKKRVSSGSSERGSKSPLKRAQEQSPRKRGRPPKDEKDLTIPESSTVKGMMAGPMAAFKWQPTASEPVKDADPHFHHFLLSQTEKPAVCYQAITKKLKICEEETGSTSIQAADSTAVNGSITPTDKKIGFLGLGLMGSGIVSNLLKMGHTVTVWNRTAEKCDLFIQEGARLGRTPAEVVSTCDITFACVSDPKAAKDLVLGPSGVLQGIRPGKCYVDMSTVDADTVTELAQVIVSRGGRFLEAPVSGNQQLSNDGMLVILAAGDRGLYEDCSSCFQAMGKTSFFLGEVGNAAKMMLIVNMVQGSFMATIAEGLTLAQVTGQSQQTLLDILNQGQLASIFLDQKCQNILQGNFKPDFYLKYIQKDLRLAIALGDAVNHPTPMAAAANEVYKRAKALDQSDNDMSAVYRAYIH

Entries after “also recorded” stand apart in the source; their conditions may differ. No end group written: not given here.

One experiment addresses T1, LSD2. Put plainly: GST pull-down of His-LSD2. In kind it is binding. Particulars: GST pull-down of purified His-LSD2; SDS-PAGE, Coomassie blue staining. Summed up:
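GST and GST-tagged wild-type or mutant NPAC proteins (linker-region and binding-site mutants) were used to pull down purified His-LSD2. His-LSD2 in input and bound fractions was resolved by SDS-PAGE and stained with Coomassie blue.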
For the molecule “NP.d7: residues 152–186, containing the AT-hook motif (SERGSKSPLKRAQEQSPRKRGRPPKDEKDLTIPES; also: GST fusion, end not given here)”, the “LSD2 binding / interaction” value is “but not NP.d7 (residues 152–186, containing the AT-hook motif, lane 4), was sufficient for LSD2 interaction”.
On the same count and under the same terms, then B1, with “sufficient for LSD2 interaction”.
On the same count and under the same terms, in the case of B2 it was “Neither the PWWP domain (NP.d1) nor the dehydrogenase domain (NP.d5) interacted with LSD2”.
Still for that read-out and setting: then B3, with “capable of directly interacting with LSD2; also recorded: did not adversely affect LSD2 binding”; and B4, with “Neither the PWWP domain (NP.d1) nor the dehydrogenase domain (NP.d5) interacted with LSD2”.
In the case of B5, the “LSD2 binding / interaction” value is “completely abolished LSD2 binding”.
On the same count and under the same terms, in the case of B6 it was “capable of directly interacting with LSD2; also recorded: did not adversely affect LSD2 binding”.
For B7, the “LSD2 binding / interaction” value is recorded as “abolished NPAC-LSD2 interaction”.

In a further experiment the target is T2, recombinant hexa-His-tagged LSD2. Put plainly: pull-down.
Conditions: not given
For B8, the binding result is “binds”.
Same read-out and setting: then B9, with “binds”.
Turning to B10, the binding result is “binds”.
Same read-out and setting: then B11, with “binds”.
On the same count and under the same terms, then B12, with “binds”.

For the origin of these results see article PMC3625064 (Molecular cell, 2012).
